Converted amounts (≈) assume the structure as drawn. The source made the active and inactive calls. The rule behind the calls is not given here.
What was measured:
MCF7 [1] = assay: Cytotoxicity against human MCF7 cells assessed as growth inhibition after 24 hrs by MTT assay; settings: MCF7, 24 h
THP-1 = assay: Cytotoxicity against human THP1 cells assessed as growth inhibition after 24 hrs by MTT assay; settings: THP-1, 24 h
MCF7 [2] = assay: Ratio of etoposide IC50 to compound IC50 for human MCF7 cells assessed as growth inhibition after 24 hrs by MTT assay
A549 = assay: Cytotoxicity against human A549 cells assessed as growth inhibition after 24 hrs by MTT assay; settings: A549, 24 h
[3] = Cytotoxicity against human U937 cells assessed as growth inhibition after 24 hrs by MTT assay; settings: U-937, 24 h
U-937 [4] = assay: Ratio of etoposide IC50 to compound IC50 for human U937 cells assessed as growth inhibition after 24 hrs by MTT assay
U-937 [5] = assay: Cytotoxicity against human U937 cells assessed as nuclear condensation at IC50 by light microscopy; format: functional, cell-based
In short: (§1)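 U937 cells were exposed to one concentration per derivative and examined by light microscopy at 400X against untreated controls with intact cells. Cells were scored for shrinkage in cell size, nuclear condensation and formation of apoptotic bodies.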

U-937 [6] = assay: Cytotoxicity against human U937 cells assessed as shrinkage in cell size at IC50 by light microscopy; format: functional, cell-based
In short: as §1

U-937 [7] = assay: Cytotoxicity against human U937 cells assessed as formation of apoptotic bodies at IC50 by light microscopy; format: functional, cell-based
In short: as §1

Structure (SMILES) | IC50 (MCF7 [1]) [µg/mL] | IC50 (THP-1) [µg/mL] | Ratio IC50 (MCF7 [2]) | IC50 (A549) [µg/mL] | IC50 [3] [µg/mL] | Ratio IC50 (U-937 [4]) | Activity (U-937 [5]) | Activity (U-937 [6]) | Activity (U-937 [7])
COc1ccc2[nH]cc(C3(O)C(=O)N(Cc4ccccc4Cl)c4ccccc43)c2c1 (centres undefined) | 13.4 (≈ 32.1 µM) | 5.6 (≈ 13.4 µM) | 1 | 33.1 (≈ 79 µM) | 7.6 (≈ 18.1 µM) | – | – | – | –
O=C1N(Cc2ccccc2Cl)c2ccc(Cl)cc2C1(O)c1c[nH]c2ccccc12 (centres undefined) | 20.6 (≈ 48.7 µM) | 7.01 (≈ 16.6 µM) | – | 15.8 (≈ 37.2 µM) | 4.89 (≈ 11.6 µM) | 0.5 | – | – | –
O=C1N(Cc2ccccc2Cl)c2ccc(Cl)cc2C1(O)c1c[nH]c2ccc(Br)cc12 (centres undefined) | 21.3 (≈ 42.3 µM) | 6.12 (≈ 12.2 µM) | – | 16.5 (≈ 32.9 µM) | 5.31 (≈ 10.6 µM) | 0.5 | – | – | –
COc1ccc2[nH]cc(C3(O)C(=O)Nc4ccc(Cl)cc43)c2c1 (centres undefined) | – | – | – | – | 39.8 (≈ 121 µM) | – | – | – | –
O=C1N(Cc2ccccc2Cl)c2ccccc2C1(O)c1c[nH]c2ccccc12 (centres undefined) | 39.3 (≈ 101 µM) | 6.97 (≈ 17.9 µM) | – | 28.1 (≈ 72.4 µM) | 15 (≈ 38.5 µM) | – | – | – | –
O=C1Nc2c(Cl)cccc2C1(O)c1c[nH]c2ccccc12 (centres undefined) | – | 86.1 (≈ 288 µM) | – | – | – | – | – | – | –
CN1C(=O)C(O)(c2c[nH]c3ccccc23)c2ccccc21 (centres undefined) | 49 (≈ 176 µM) | – | – | – | – | – | – | – | –
O=C1N(Cc2ccc(Br)cc2)c2ccc(Cl)cc2C1(O)c1c[nH]c2ccc(Br)cc12 (centres undefined) | 20.4 (≈ 37.3 µM) | 6.06 (≈ 11.1 µM) | – | 18.4 (≈ 33.6 µM) | 12.2 (≈ 22.2 µM) | – | – | – | –
O=C1N(Cc2ccccc2Br)c2ccccc2C1(O)c1c[nH]c2ccc(Br)cc12 (centres undefined) | 24.7 (≈ 48.3 µM) | 6.93 (≈ 13.5 µM) | – | 29.8 (≈ 58.1 µM) | 14.9 (≈ 29.1 µM) | – | – | – | –
O=C1Nc2ccc(F)cc2C1(O)c1c[nH]c2ccc(Br)cc12 (centres undefined) | – | 76 (≈ 210 µM) | – | – | – | – | – | – | –
O=C1N(Cc2ccccc2)c2ccc(Cl)cc2C1(O)c1c[nH]c2ccc(Br)cc12 (centres undefined) | 8.64 (≈ 18.5 µM) | 7.12 (≈ 15.2 µM) | 1 | 13.3 (≈ 28.5 µM) | 8.02 (≈ 17.1 µM) | – | Active | Active | Active
O=C1Nc2ccc(I)cc2C1(O)c1c[nH]c2ccc(F)cc12 (centres undefined) | – | 62.4 (≈ 153 µM) | – | 43.7 (≈ 107 µM) | – | – | – | – | –
Cc1ccc2[nH]cc(C3(O)C(=O)Nc4ccc(F)cc43)c2c1 (centres undefined) | – | – | – | – | 35.5 (≈ 120 µM) | – | – | – | –
O=C1N(Cc2ccccc2)c2ccccc2C1(O)c1c[nH]c2ccccc12 (centres undefined) | – | 64.5 (≈ 182 µM) | – | 22.8 (≈ 64.2 µM) | 43 (≈ 121 µM) | – | – | – | –
COc1ccc2[nH]cc(C3(O)C(=O)Nc4ccc(I)cc43)c2c1 (centres undefined) | – | 69.2 (≈ 165 µM) | – | – | – | – | – | – | –
Cc1ccc2c(c1)C(O)(c1c[nH]c3ccccc13)C(=O)N2 (centres undefined) | – | – | – | – | 83.4 (≈ 300 µM) | – | – | – | –

Structure (SMILES) | IC50 (MCF7 [1]) [µg/mL] | IC50 (THP-1) [µg/mL] | Ratio IC50 (MCF7 [2]) | IC50 (A549) [µg/mL] | IC50 [3] [µg/mL] | Ratio IC50 (U-937 [4]) | Activity (U-937 [5]) | Activity (U-937 [6]) | Activity (U-937 [7])
O=C1Nc2ccc(OC(F)(F)F)cc2C1(O)c1c[nH]c2ccccc12 (centres undefined) | 71.5 (≈ 205 µM) | 13.7 (≈ 39.4 µM) | – | – | 16.8 (≈ 48.2 µM) | – | – | – | –
O=C1Nc2ccc(Br)cc2C1(O)c1c[nH]c2ccccc12 (centres undefined) | – | – | – | 72.5 (≈ 211 µM) | 19.3 (≈ 56.2 µM) | – | – | – | –
O=C1N(Cc2ccccc2)c2ccccc2C1(O)c1c[nH]c2ccc(Br)cc12 (centres undefined) | 31.2 (≈ 72.1 µM) | 14.2 (≈ 32.7 µM) | – | 25.1 (≈ 57.9 µM) | 17.1 (≈ 39.4 µM) | – | – | – | –
COc1ccc2[nH]cc(C3(O)C(=O)N(Cc4ccccc4Cl)c4ccc(Cl)cc43)c2c1 (centres undefined) | 10.8 (≈ 23.9 µM) | 4.27 (≈ 9.42 µM) | 1 | 14.1 (≈ 31.1 µM) | 6.07 (≈ 13.4 µM) | 0.5 | Active | Active | Active
COc1cc([C@@H]2c3cc4c(cc3[C@@H](O[C@@H]3O[C@@H]5CO[C@@H](C)O[C@H]5[C@H](O)[C@H]3O)[C@H]3COC(=O)[C@H]23)OCO4)cc(OC)c1O [ETOPOSIDE] | 17.8 (≈ 30.2 µM) | – | – | 10.7 (≈ 18.2 µM) | 6.14 (≈ 10.4 µM) | – | – | – | –
O=C1Nc2ccc(Br)cc2C1(O)c1c[nH]c2ccc(Br)cc12 (centres undefined) | 68.7 (≈ 163 µM) | 86.1 (≈ 204 µM) | – | 25.1 (≈ 59.5 µM) | 43.3 (≈ 103 µM) | – | – | – | –
Cc1ccc2[nH]cc(C3(O)C(=O)Nc4ccc(I)cc43)c2c1 (centres undefined) | 84.5 (≈ 209 µM) | 87.1 (≈ 216 µM) | – | 25.2 (≈ 62.3 µM) | 23.1 (≈ 57.3 µM) | – | – | – | –
O=C1Nc2ccc(F)cc2C1(O)c1c[nH]c2ccccc12 (centres undefined) | – | – | – | – | 43.7 (≈ 155 µM) | – | – | – | –
O=C1Nc2ccc(OC(F)(F)F)cc2C1(O)c1c[nH]c2ccc(Br)cc12 (centres undefined) | 5.47 (≈ 12.8 µM) | – | 1 | 13 (≈ 30.4 µM) | – | – | – | – | –
O=C1N(Cc2ccccc2Cl)c2ccccc2C1(O)c1c[nH]c2ccc(Br)cc12 (centres undefined) | 22.3 (≈ 47.7 µM) | 7.37 (≈ 15.8 µM) | – | 16.2 (≈ 34.5 µM) | 7.16 (≈ 15.3 µM) | – | – | – | –
O=C1N(Cc2ccccc2)c2ccc(Cl)cc2C1(O)c1c[nH]c2ccccc12 (centres undefined) | 24 (≈ 61.8 µM) | 5.03 (≈ 12.9 µM) | – | 18.3 (≈ 47.1 µM) | 4.33 (≈ 11.1 µM) | 0.5 | Active | Active | Active
O=C1Nc2ccc(Cl)cc2C1(O)c1c[nH]c2ccccc12 (centres undefined) | – | – | – | – | 19.8 (≈ 66.3 µM) | – | – | – | –
O=C1Nc2ccc(I)cc2C1(O)c1c[nH]c2ccccc12 (centres undefined) | – | – | – | – | 21.6 (≈ 55.3 µM) | – | – | – | –
COc1ccc2[nH]cc(C3(O)C(=O)Nc4ccc(F)cc43)c2c1 (centres undefined) | – | – | – | – | 55.9 (≈ 179 µM) | – | – | – | –
O=C1Nc2ccc(Cl)cc2C1(O)c1c[nH]c2ccc(Br)cc12 (centres undefined) | 95.5 (≈ 253 µM) | 98.5 (≈ 261 µM) | – | 19.8 (≈ 52.5 µM) | 25.3 (≈ 67 µM) | – | – | – | –
